From PubChem BioAssay
Sampled rows, rich in hits. Any-hit rate of the full collection: about 1.9%.
XiGFP reactiv: reactivates the inactive X chromosome in mouse fibroblasts; activation, % at 7.58 µM; XiGFP mouse fibroblasts, % GFP-positive cells imaging, 3 d; cells co-treated with 5-aza-dC sensitizer; scaled so ellipticine positive control = 100%; 360,000 tested, 0.055% active; AID 743238;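 active = mean normalized replicate activation at least 10% and every replicate at or above 10%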;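 note: 0% = median of on-plate neutral control wells and 100% = ellipticine 6 µM median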
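Material: XiGFP fibroblasts, SV40-immortalized; Buffer or medium: DMEM containing 5-aza-dC; Compound dosing: single point; Times: 3 days compound exposure.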
NadD inh: blocks S. aureus nicotinate mononucleotide adenylyltransferase. 360,000 tested, 0.78% active. inhibition, % at 20 µM. purified NadD enzyme, colorimetric absorbance read-out; in the data active = inhibition above about 26%
Rpn11 block: blocks the human proteasome subunit Rpn11; inhibition, % at 20 µM; 360,000 tested, 0.59% active; human 26S proteasome, Ub4-pepOG fluorescence polarization; 20S core pre-blocked with epoxomicin; O00487;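 active = inhibition at 20 µM, scaled to each plate's controls, above about 33%, limit read from the data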
Rin1-Abl PPI inh: blocks binding of human Rin1 to Abl; TR-FRET Rin1/Abl binding, biochemical; inhibition, % at 7.35 µM; AID 588664; 360,000 tested, 0.4% active; P00519+Q13671; in the data active = inhibition above about 5%, passing the limit was not always enough
ABHD5 PLIN5 PPI: inhibitors of human ABHD5-perilipin-5 interaction. Q00G26+Q8WTS1. Split G. princeps luciferase complementation, luminescence, 4 h. inhibition, % at 4 µM. 360,000 tested, 0.78% active. AID 602281;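 active = inhibition above the mean inhibition across every tested compound plus 3 SD, cut at about 22% in these data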;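 note: 0% = DMSO only wells and the 100% control is not disclosed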
Target sequence (Q00G26 whole entry, looked up): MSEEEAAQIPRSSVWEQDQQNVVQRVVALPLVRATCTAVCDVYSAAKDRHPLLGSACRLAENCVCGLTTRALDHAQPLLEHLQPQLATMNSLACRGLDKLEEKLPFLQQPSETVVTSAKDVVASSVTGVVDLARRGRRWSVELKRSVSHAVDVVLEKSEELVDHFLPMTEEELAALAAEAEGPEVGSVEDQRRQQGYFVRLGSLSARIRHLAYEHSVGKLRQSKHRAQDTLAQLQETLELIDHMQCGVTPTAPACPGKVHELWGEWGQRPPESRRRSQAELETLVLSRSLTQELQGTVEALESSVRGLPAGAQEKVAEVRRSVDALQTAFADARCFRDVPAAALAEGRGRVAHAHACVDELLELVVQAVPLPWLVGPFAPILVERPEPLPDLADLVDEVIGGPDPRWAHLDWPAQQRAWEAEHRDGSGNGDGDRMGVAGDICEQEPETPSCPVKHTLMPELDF
Target sequence (Q8WTS1 whole entry, looked up): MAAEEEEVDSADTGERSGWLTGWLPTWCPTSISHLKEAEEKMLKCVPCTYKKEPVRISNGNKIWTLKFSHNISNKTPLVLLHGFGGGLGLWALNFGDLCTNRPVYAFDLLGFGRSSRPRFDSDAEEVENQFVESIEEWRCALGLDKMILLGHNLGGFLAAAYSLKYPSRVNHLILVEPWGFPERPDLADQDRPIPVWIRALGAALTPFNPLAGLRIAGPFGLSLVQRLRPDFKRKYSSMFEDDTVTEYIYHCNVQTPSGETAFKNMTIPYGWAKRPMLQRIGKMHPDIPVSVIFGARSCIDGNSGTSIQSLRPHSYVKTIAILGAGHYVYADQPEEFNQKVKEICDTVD
NadD conf: confirmation of Staphylococcus aureus NadD inhibitors; 2,000 tested, 13% active; purified S. aureus NadD, colorimetric enzyme assay; shares compounds with NadD inh; inhibition, % at 20 µM; in the data active = inhibition mostly above about 42%, no sharp cut-off; inactive = mostly below about 42%
An asterisk follows results filed as active; / = no result shown.

SMILES	XiGFP reactiv	NadD inh	Rpn11 block	Rin1-Abl PPI inh	ABHD5 PLIN5 PPI	NadD conf
O=[N+]([O-])c1ccc(/C=N/Nc2nc(N3CCCCCC3)nc(N3CCCCCC3)n2)o1	/	64.7*	29.4	-1.8	-5.3	18.1
Cc1cc(C)cc(NC(=O)Cn2c(=O)oc3cc(S(=O)(=O)N4CC(C)CC(C)C4)ccc32)c1 (stereo unspecified)	0.1	35.6*	0.6	0.1	-8.8	3.1
Cc1cc(C)c2cc(CN(Cc3ccc4c(c3)OCO4)Cc3nnnn3Cc3ccco3)c(=O)[nH]c2c1	/	37.0*	19.6	0.3	5.5	9.8
CC(C)NC(=O)Nc1ccc2c(c1)CC(=O)N(C)C[C@H](C)[C@@H](CN(C)C(=O)NC(C)C)O2	0.6	/	/	/	/	/
COc1ccc(OCC(=O)Nc2ccc3c(c2)nc(CCN2CCC(C)CC2)n3C)cc1	0.1	-7.7	-0.7	1.8	9.5	/
Cc1cc(C)c2nc(NNC(=O)c3ccc(S(=O)(=O)N4CCc5ccccc5C4)cc3)sc2c1	0.9	60.4*	23.9	-2.5	29.9*	61.2*
COc1ccc2c3c(cccc13)N(C)N=C2C	/	52.1*	-93.8	-12.7	-13.1	9.3
Oc1c(I)cc(I)c2cccnc12	0.0	45.6*	30.3	1.6	2.5	6.2
O=C1C(c2ccccc2)CN1Cc1ccccc1 (stereo unspecified)	0.2	-1.7	0.3	2.1	0.4	/
CCc1ccc(N(CC(=O)NCc2ccco2)C(=O)CCC(=O)Nc2ccccn2)cc1	0.0	23.9*	-0.9	4.0	2.3	4.3
O=C(Nc1ccc([N+](=O)[O-])cc1)Nc1nc(-c2ccc(Cl)s2)cs1	1.1	51.0*	2.0	0.2	-6.6	5.0
O=C(C[C@H]1C[C@@H]2c3cc(NC(=O)Nc4ccc(C(F)(F)F)cc4)ccc3O[C@@H]2[C@@H](CO)O1)NCc1ccc2c(c1)OCO2	0.4	/	/	/	/	/
CCCCNC(=O)Cn1c(=O)oc2cc(S(=O)(=O)N3CC(C)CC(C)C3)ccc21 (stereo unspecified)	0.0	-7.9	-1.4	-0.5	-2.9	/
O=[N+]([O-])c1cc(S(=O)(=O)Nc2ccc(Cl)cc2)ccc1N/N=C/c1ccncc1	0.1	47.0*	1.4	1.8	1.1	24.5
CC(C)NC(=O)N(C)C[C@@H]1Oc2c(NS(C)(=O)=O)cccc2C(=O)N(C)C[C@H]1C	0.3	/	/	/	/	/
Cc1ccc(NC(=O)CN2C(=O)S/C(=C/c3ccc(O)c([N+](=O)[O-])c3)C2=O)cc1C	0.0	34.8*	0.3	-2.2	4.2	33.8
CCOc1ccc(NS(=O)(=O)c2ccc(Cl)c(N=Nc3c(O)[nH]c(=S)[nH]c3=O)c2)cc1Br	0.1	38.8*	-20.8	-0.6	-4.6	63.0*
Cc1cccn2c(=O)c3cc(C(N)=S)c(=N)n(CCCOC(C)C)c3nc12	/	51.9*	19.2	0.1	3.9	2.4
CCOc1ccc(CCN2C(=O)C(=O)N([C@@H](CC(C)C)CN3CCC[C@H]3CN3C(=O)C(=O)NC[C@@H]3Cc3ccccc3)C[C@@H]2Cc2ccccc2)cc1	0.0	34.1*	/	/	17.0	37.8
COC(=O)C[C@@H]1C[C@@H]2c3cc(NC(=O)CN(C)C)ccc3O[C@@H]2[C@H](CO)O1	0.0	/	/	/	/	/
CC1(C)CC(=O)C(CC(=O)Nc2ccc(S(N)(=O)=O)cc2)=C(O)C1	/	-1.2	3.4	-2.4	5.2	/
C[C@H]1CN([C@@H](C)CO)C(=O)Cc2cc(NC(=O)Cc3ccccc3)ccc2O[C@@H]1CN(C)Cc1ccc(C(=O)Nc2ccccc2N)cc1	-1.3	/	/	/	/	/
COc1ccccc1-c1cc(C(F)(F)F)nc(N2CCCC2)n1	/	-2.9	-3.3	-1.3	-1.6	/
COc1ccc2nc3cccc(OC)c3nc2c1	0.0	4.7	-19.4	-3.5	-24.8	/
CCCOc1ccc(N)cc1N	/	44.2*	-44.0	-1.9	-40.6	-3.0
SMILES	XiGFP reactiv	NadD inh	Rpn11 block	Rin1-Abl PPI inh	ABHD5 PLIN5 PPI	NadD conf
CCCN(C)C[C@H]1OCCCC[C@H](C)Oc2ccc(NS(=O)(=O)c3cn(C)cn3)cc2C(=O)N([C@H](C)CO)C[C@H]1C	0.0	/	/	/	/	/
CCCC(=O)N1CC2(CN(C(=O)CC3CC3)C2)c2c(n(C)c3cc(OC)ccc23)[C@H]1CO	0.1	/	/	/	/	/
Cn1ncc(Cl)c1C(=O)NC(=S)Nc1sc2c(c1C#N)CCCCC2	/	28.6*	-7.7	-1.9	-5.0	2.8
COc1ccccc1NC(=O)N1CC(=O)N2[C@H](CO)[C@@H](c3ccc(C#CCC(C)C)cc3)[C@@H]2C1	-0.1	/	/	/	/	/
COc1ccc(CC(N)c2csc(NC(=O)Nc3ccccc3-c3ccccc3)n2)cc1 (stereo unspecified)	0.0	31.4*	13.4	0.1	3.2	7.2
Cn1c(=O)c2c(nc(OCc3cccnc3)n2Cc2c(F)cccc2Cl)n(C)c1=O	/	0.6	-0.2	3.1	-3.8	/
CCOc1ccc(CCN2C(=O)C(=O)N([C@@H](Cc3ccc(O)cc3)CN3CCC[C@H]3CN3C(=O)C(=O)NC[C@@H]3Cc3ccccc3)C[C@@H]2Cc2ccc(O)cc2)cc1	0.1	30.3*	/	/	19.0	31.8
CC(C)NC(=O)N(C)C[C@@H]1Oc2cc(C#C[C@H](C)O)ccc2S(=O)(=O)N([C@@H](C)CO)C[C@@H]1C	-1.4	/	/	/	/	/
CC(C)n1c(-c2ccc(C(C)(C)C)cc2)n[nH]c1=S	/	29.3*	-4.0	0.4	-17.2	11.8
Cc1cccc(C)c1-n1nnnc1C(c1ccnc2ccccc12)N(C)Cc1ccc(Cl)c(Cl)c1 (stereo unspecified)	0.0	29.3*	/	/	-0.5	9.1
C[C@@H]1CN(C)C(=O)Cc2cc(N(C)C)ccc2O[C@@H]1CN(C)C(=O)OC(C)(C)C	0.5	/	/	/	/	/
COc1ccccc1C(=O)Nc1ccc2c(c1)nc1n2CCN(C2CCCCC2)C1	0.2	34.7*	19.8	1.9	3.9	2.4
O=C(CN1CCc2ccccc21)Nc1ccc2c(c1)OCO2	/	56.4*	2.5	-2.2	5.2	7.6
C[C@H](CO)N1C[C@H](C)[C@H](CN(C)Cc2ccc(C(=O)Nc3ccccc3N)cc2)Oc2c(NS(=O)(=O)c3ccc(F)cc3)cccc2C1=O	-0.1	/	/	/	/	/
Cc1cc2nc(-c3ccc(F)cc3)c(Cc3cccc(Cl)c3)n2c(C)c1Br	0.0	69.4*	/	/	12.5	29.0
C[C@H](CO)N1C[C@H](C)[C@@H](CN(C)C(=O)C2CCCCC2)Oc2ncc(C#CC3CCCCC3)cc2C1=O	-0.1	/	/	/	/	/
Oc1ccc(C=Nc2ccc(N3CCOCC3)cc2)c(O)c1	/	12.0	4.9	-0.1	-11.3	/
Cc1ccc(C)c2nc(N3CCCC3)c(C#N)cc12	/	31.8*	8.0	-4.6	-2.6	10.9
C#CCN(C[C@@H]1[C@@H](OC(=O)Nc2cccs2)[C@@H](OC(=O)Nc2cccs2)C[C@H](C(=O)OC)[C@@H]1C(=O)OC)S(=O)(=O)c1ccc(C)cc1	0.2	/	/	/	/	/
OCC[C@H]1C[C@H](O)[C@@H](O)[C@@]2(Cc3ccccc3CO2)O1	0.0	-4.8	2.1	4.7	-0.8	/
Cc1ccc(C(=O)N/N=C\c2ccc(-c3ccc([N+](=O)[O-])cc3)o2)cn1	0.9	2.5	-11.7	-3.8	0.1	/
